Experiment [1] has as its system Aspergillus fumigatus. Nature of the experiment: Antifungal activity against Aspergillus fumigatus ATCC 96918 after 24 hrs by twofold serial dilution method. It counts as functional. Conditions: ATCC 96918, 24 h. The method, boiled down:
(§1)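 A fungal spore suspension was made in sterile distilled water from a 1-day-old culture grown on Sabouraud agar, then tested against serial dilutions of compounds (DMSO stocks) to determine MIC.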

Experiment [2] deals with Candida albicans. The experiment in a line: Antifungal activity against Candida albicans ATCC 76615 after 24 hrs by twofold serial dilution method. As to conditions: ATCC 76615, 24 h. It counts as functional. The method, boiled down:
as §1

In experiment [3] the test system is Bacillus. Nature of the experiment: Antibacterial activity against Bacillus proteus ATCC 13315 after 24 hrs by twofold serial dilution method. In kind it is functional. As to conditions: ATCC 13315, 24 h. The method, boiled down: (§2)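 Each bacterial suspension was adjusted with sterile saline to 1 × 10⁵ CFU. Compounds were first dissolved in DMSO as stock solutions, then diluted in Mueller–Hinton broth in twofold steps (8, 4, 2, 1, 0.5, 0.25). Dilutions were inoculated and incubated at 37 °C for 24 h, and MIC was read. DMSO plus inoculum without drug served as a solvent control.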

Experiment [4] has as its system Pseudomonas aeruginosa. The experiment in a line: Antibacterial activity against Pseudomonas aeruginosa ATCC 27853 after 24 hrs by twofold serial dilution method. In kind it is functional. Conditions: ATCC 27853, 24 h. The method, boiled down:
as §2

Experiment [5] has as its system Bacillus subtilis. The experiment in a line: Antibacterial activity against Bacillus subtilis ATCC 21216 after 24 hrs by twofold serial dilution method. It counts as functional. As to conditions: ATCC 21216, 24 h. The method, boiled down: as §2
The test system of experiment [6] is Staphylococcus aureus. Nature of the experiment: Antibacterial activity against Staphylococcus aureus ATCC 6538 after 24 hrs by twofold serial dilution method. It counts as functional. Conditions: ATCC 6538, 24 h. The method, boiled down:
as §2

Experiment [7] concerns Escherichia coli. The experiment in a line: Antibacterial activity against Escherichia coli ATCC 8099 after 24 hrs by twofold serial dilution method. It counts as functional. Conditions: ATCC 8099, 24 h. The method, boiled down:
as §2

Experiment [8] concerns Staphylococcus aureus. The experiment in a line: Antibacterial activity against methicillin-resistant Staphylococcus aureus N315 after 24 hrs by twofold serial dilution method. In kind it is functional. Conditions: N315, 24 h. The method, boiled down:
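Compounds were dissolved in DMSO as stock, then diluted twofold in Mueller–Hinton broth. Chloromycin and norfloxacin were run as reference drugs. The inoculum was adjusted in sterile saline to 1 × 10⁵ CFU, and a DMSO-plus-inoculum well served as solvent control. Plates were incubated at 37 °C for 24 h and read as MIC.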

The test system of experiment [9] is Aspergillus fumigatus. The experiment in a line: Ratio of Fluconazole MIC to compound MIC for Aspergillus fumigatus ATCC 96918.
The subject of experiment [10] is Bacillus. Nature of the experiment: Ratio of Chloromycin MIC to compound MIC for Bacillus proteus ATCC 13315. It counts as functional.
The test system of experiment [11] is Escherichia coli. The experiment in a line: Ratio of Chloromycin MIC to compound MIC for Escherichia coli ATCC 8099. It counts as functional.

Experimental findings from ChEMBL document CHEMBL1817584, “Synthesis of novel fluconazoliums and their evaluation for antibacterial and antifungal activities” (2011) are described below.

Converted amounts (≈) assume the structure as drawn. Where only a bound is given, the exact number is not on record here.

With `O=C1c2cccc3c(Br)ccc(c23)C(=O)N1CCCCCC[n+]1cnn(CC(O)(Cn2c[n+](CCCCCCN3C(=O)c4cccc5c(Br)ccc(c45)C3=O)cn2)c2ccc(F)cc2F)c1.[Br-].[Br-]`, the minimal inhibitory concentration (MIC) turned out to be 32 µg/mL in [1]; 16 µg/mL in [2]; 64 µg/mL in [3]; 32 µg/mL in [4]; 64 µg/mL in experiment [5]; 8 µg/mL in experiment [6]. Also, the values for the MIC in experiment [7] and in experiment [8] were 8 µg/mL and 16 µg/mL, respectively. Besides, the Ratio in experiment [9] worked out at 8.

Take `OC(Cn1c[n+](Cc2ccc(Cl)cc2Cl)cn1)(Cn1c[n+](Cc2ccc(Cl)cc2Cl)cn1)c1ccc(F)cc1F.[Cl-].[Cl-]`: in [10], the Ratio is on record as 32. Besides, the MIC in experiment [1] was found to be 128 µg/mL; in [2] it was 16 µg/mL; in [3], 0.5 µg/mL; in experiment [4] it was 4 µg/mL; in experiment [5], 16 µg/mL; in experiment [6], 8 µg/mL. The MIC in experiment [7] and in [8] was 4 µg/mL throughout.

Take `F[P-](F)(F)(F)(F)F.F[P-](F)(F)(F)(F)F.OC(Cn1c[n+](Cc2ccc(Cl)cc2Cl)cn1)(Cn1c[n+](Cc2ccc(Cl)cc2Cl)cn1)c1ccc(F)cc1F`: the Ratio in experiment [11] came to 256. Besides, the MIC came to 256 µg/mL in experiment [1]; 128 µg/mL in experiment [2]; 1 µg/mL in [3]; 64 µg/mL in [4]; 32 µg/mL in experiment [5]; 32 µg/mL in experiment [6]. Besides, the minimal inhibitory concentration (MIC) in experiment [7] is at most 0.25 µg/mL; in experiment [8], 32 µg/mL.

Regarding `O=C1c2cccc3c(Br)ccc(c23)C(=O)N1CCCCCCBr`, the MIC in experiment [1] was 256 µg/mL (≈ 583 µM); in experiment [2] it was above 256 µg/mL; in experiment [3], above 256 µg/mL; in experiment [4], above 256 µg/mL; in experiment [5], above 256 µg/mL; in experiment [6] it was 256 µg/mL (≈ 583 µM). Besides, the MIC in experiment [7] and in [8] was above 256 µg/mL in each case.

For `Fc1ccc(Cn2c[n+](Cc3ccc(Cl)cc3Cl)cn2)c(F)c1.[Br-]`, the MIC in experiment [1] is above 256 µg/mL; in [2] it was above 256 µg/mL; in [3] it was 64 µg/mL; in experiment [4], 128 µg/mL; in experiment [5], 128 µg/mL; in experiment [6], above 256 µg/mL. Further, the MIC is 128 µg/mL in [7] and above 256 µg/mL in experiment [8].

`Fc1ccc(Cn2c[n+](CCOc3ccc4ccccc4c3)cn2)c(F)c1.[Br-]`: the MIC came out at 128 µg/mL in experiment [1]; 32 µg/mL in [2]; 16 µg/mL in experiment [3]; 8 µg/mL in experiment [4]; 64 µg/mL in experiment [5]; 16 µg/mL in experiment [6]. The MIC was 8 µg/mL in experiment [7] and 64 µg/mL in [8].

Regarding `O=C1c2cccc3c(Br)ccc(c23)C(=O)N1CCC[n+]1cnn(CC(O)(Cn2c[n+](CCCN3C(=O)c4cccc5c(Br)ccc(c45)C3=O)cn2)c2ccc(F)cc2F)c1.[Br-].[Br-]`, the MIC in [1] is 16 µg/mL; in experiment [2], 8 µg/mL; in experiment [3] it was 32 µg/mL; in experiment [4], 16 µg/mL; in experiment [5] it was 64 µg/mL; in experiment [6], 8 µg/mL. Further, the values for the MIC in experiment [7] and in [8] were 8 µg/mL and 4 µg/mL, respectively. In experiment [9], the Ratio is 8.

Turning to `OC(Cn1c[n+](Cc2ccc(Cl)cc2Cl)cn1)(Cn1c[n+](Cc2ccc(Cl)cc2Cl)cn1)c1ccc(F)cc1F.[Br-].[Br-]`, the MIC was 128 µg/mL in [1]; 64 µg/mL in experiment [2]; 4 µg/mL in experiment [3]; 64 µg/mL in experiment [4]; 32 µg/mL in experiment [5]; 64 µg/mL in experiment [6]. Besides, the MIC in experiment [7] is 16 µg/mL; in experiment [8] it was 64 µg/mL.

On to `CCCC[n+]1cnn(CC(O)(Cn2c[n+](CCCC)cn2)c2ccc(F)cc2F)c1.[Br-].[Br-]`, for which the MIC in [1] is above 256 µg/mL; in [2], 128 µg/mL; in [3], 256 µg/mL; in experiment [4], 256 µg/mL; in experiment [5], above 256 µg/mL; in experiment [6] it was above 256 µg/mL. The MIC is 128 µg/mL in experiment [7] and above 256 µg/mL in experiment [8].

One may read the MIC as the smallest concentration in the dilution series that meets the test's criterion for growth inhibition. Low readings indicate inhibition by little substance, high ones a need for much substance.
